Most compounds without a hit are left out; they make up all but 2.3% or so of the library.
TRPC4 inh – inhibitors of mouse TRPC4 channel, primary screen, Fluo4 calcium, HEK293 TRPC4beta/mu-opioid cells; Short transient receptor potential channel 4 (Mus musculus), Q9QUQ5; DAMGO-evoked Fluo4 calcium flux; stronger effect = lower value; B-score at 10 µM; 300,000 tested, 0.39% active;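 active = B-score over 3 SD under the library average, no early fluorescence shift, positive overall ratio signal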
Target sequence (Q9QUQ5 whole entry, looked up): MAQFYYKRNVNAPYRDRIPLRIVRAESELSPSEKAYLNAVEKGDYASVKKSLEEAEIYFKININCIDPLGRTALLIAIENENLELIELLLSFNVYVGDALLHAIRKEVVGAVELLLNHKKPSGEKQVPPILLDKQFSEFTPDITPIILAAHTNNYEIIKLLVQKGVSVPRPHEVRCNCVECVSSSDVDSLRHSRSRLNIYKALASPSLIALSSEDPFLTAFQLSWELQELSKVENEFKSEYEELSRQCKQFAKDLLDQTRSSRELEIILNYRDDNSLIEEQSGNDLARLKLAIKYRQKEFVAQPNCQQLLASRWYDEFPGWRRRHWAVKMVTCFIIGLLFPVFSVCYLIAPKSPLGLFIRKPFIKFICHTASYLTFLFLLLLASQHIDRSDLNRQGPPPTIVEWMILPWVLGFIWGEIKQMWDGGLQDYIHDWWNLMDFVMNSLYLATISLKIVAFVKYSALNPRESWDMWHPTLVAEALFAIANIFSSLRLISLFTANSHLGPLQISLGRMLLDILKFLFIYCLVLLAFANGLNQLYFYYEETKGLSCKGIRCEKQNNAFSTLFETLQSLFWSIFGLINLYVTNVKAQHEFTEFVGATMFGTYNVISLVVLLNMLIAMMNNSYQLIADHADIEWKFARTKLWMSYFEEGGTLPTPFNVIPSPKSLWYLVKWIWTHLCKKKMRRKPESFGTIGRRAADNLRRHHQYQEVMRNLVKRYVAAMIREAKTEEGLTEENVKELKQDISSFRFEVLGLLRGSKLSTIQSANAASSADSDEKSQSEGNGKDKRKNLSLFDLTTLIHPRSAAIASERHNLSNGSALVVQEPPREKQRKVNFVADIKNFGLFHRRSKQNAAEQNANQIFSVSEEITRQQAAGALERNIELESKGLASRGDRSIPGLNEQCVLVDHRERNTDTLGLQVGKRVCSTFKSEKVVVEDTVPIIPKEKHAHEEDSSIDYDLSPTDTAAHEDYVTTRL
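material = TRPC4beta/mu-opioid receptor HEK293 cell line | probe or stimulus = sequential submaximal and maximal DAMGO stimulation | compound dosing = one concentration per compound | measured by = Fluo4 Ca2+ flux fluorescence | evaluation = integrated fluorescence ratio relative to baseline, converted to per-well B score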
TRPC6 act – mouse TRPC6 channel activators, primary screen, cell-based, HEK293, membrane potential dye; Short transient receptor potential channel 6 (Mus musculus), Q61143; B-score at 10 µM; AID 2550, 2010; 310,000 tested, 0.13% active; HEK293-TRPC6 membrane potential dye fluorescence; stronger effect = higher value;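 active = B-score of the integrated fluorescence ratio above library mean plus 3 SD, and starting fluorescence ratio within library mean plus 5 SD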;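 note: higher score means more depolarization so channel activation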
TRPC4 potent – positive allosteric modulators of TRPC4, primary screen, cell-based, mouse TRPC4beta, HEK293 mu-opioid, Fluo-4 calcium; DAMGO EC20, Fluo-4 Ca2+ flux; stronger effect = higher value; B-score at 10 µM; 310,000 tested, 0.42% active; AID 2227, 2009;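 active = B-score of calcium response area above 5 SD of library B-scores, with initial fluorescence ratio within 5 SD of library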
TRPC4 agonist – activators of mouse TRPC4 channel, primary screen, Fluo4 calcium, HEK293 TRPC4beta/mu-opioid cells; Short transient receptor potential channel 4 (Mus musculus), Q9QUQ5; Fluo4 calcium fluorescence; stronger effect = higher value; B-score at 10 µM; 310,000 tested, 0.49% active;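 active = B-score above 5 SD of library B-scores, and initial fluorescence ratio not above library mean plus 5 SD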;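 note: positive B-score marks a calcium rise read as TRPC4 activation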
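Assay system: HEK293 stable line with TRPC4beta plus mu-opioid receptor; schedule: 45 min room-temperature Fluo4 loading, 110 s read; technique: kinetic Fluo4 calcium fluorescence; evaluation: integrated baseline-normalised fluorescence ratio, converted to per-well B score; controls: buffer (low) and maximal DAMGO (high)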
TRPC6 inhibitor – mouse TRPC6 channel inhibitors, primary screen, cell-based, HEK293, membrane potential dye | Short transient receptor potential channel 6 (Mus musculus), Q61143 | B-score at 10 µM | 310,000 tested, 1.1% active | ACh-evoked depolarization; stronger effect = lower value;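 active = B-score under library mean minus 3 SD, initial fluorescence not abnormally high, positive integrated signal ratio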;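 note: B-score derived from integrated fluorescence ratio over the kinetic read; more negative B-score means stronger inhibition of depolarization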
TRPC4 sel inh 2 – second check of whether TRPC6 inhibitors also affect mouse TRPC4; shares compounds with TRPC6 inhibitor; HEK293 TRPC4/MOR, membrane potential dye fluorescence; channel activated by saturating DAMGO dose; inhibition, % at 10 µM; 920 tested, 42% active; AID 2776;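 active = compounds whose fluorescence signal differed from control wells by over 3 SD, either direction, in both duplicate plates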
TRPC4 spec – mouse TRPC4 modulation by TRPC6 hits, confirmation, selectivity assay for TRPC6 inhibitor project, cell-based, HEK293 TRPC4/mu-opioid, membrane potential dye; 920 tested, 61% active; activity change, negative = inhibition, % at 10 µM; shares compounds with TRPC6 inhibitor; membrane potential fluorescence;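 active = rise or fall in signal beyond 3 SD of buffer-only wells in both replicate plates, either sign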;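 note: integrated kinetic ratio of fluorescence range over baseline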
HEK293 MPD ctr 2-1 – nonspecific membrane potential effects, parental HEK293, confirmation, counter-screen for TRPC6 inhibitor project, cell-based, second counter screen; parental HEK293 membrane potential dye fluorescence; maximal acetylcholine challenge after compound addition; signal change vs control, % at 10 µM; shares compounds with TRPC6 inhibitor; 920 tested, 31% active;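 active = membrane potential signal moving either way by over 3 SD of the maximum-effect control, in both duplicate plates, meaning non-specific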
HEK293 MPD ctr-1 – membrane potential modulation in parental HEK293, confirmation, counter-screen for TRPC6 inhibitor project, cell-based; shares compounds with TRPC6 inhibitor; parental HEK293 membrane potential dye fluorescence; membrane potential signal change, % at 10 µM; 920 tested, 60% active; AID 2780, 2010;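 active = membrane potential signal shifting up or down by more than 3 SD of buffer-only wells, on both duplicate plates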
HEK293 MPD ctr-2 – parental HEK293 membrane potential modulation, confirmation, counter-screen for TRPC6 modulator project, cell-based. shares compounds with TRPC6 inhibitor. membrane potential dye fluorescence. membrane potential signal change, % at 10 µM. 2,400 tested, 51% active;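 active = membrane potential signal moves up or down beyond 5 SD from buffer-only wells, on both duplicate plates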
HEK293 MPD ctr 2-2 – second counter-screen for TRPC6 modulators: effect in parental HEK293 cells. shares compounds with TRPC6 inhibitor. membrane potential dye fluorescence; after compound, maximal acetylcholine stimulation. inhibition, % at 10 µM. 2,400 tested, 14% active;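 active = membrane potential signal drops by more than 5 SD from the mean control signal, in both duplicate plates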
TRPC4 ctr mod – TRPC4 modulation by TRPC6 hit compounds, confirmation, selectivity assay for TRPC6 modulator project, cell-based, HEK293 TRPC4/mu-opioid, membrane potential dye, mouse. 2,400 tested, 69% active. percent change from control (negative = decrease, positive = increase), % at 10 µM. membrane potential fluorescence. shares compounds with TRPC6 inhibitor;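 active = membrane potential signal moved up or down beyond 5 SD of buffer control wells, in both duplicate plates, actives on both sides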
TRPC4 ctr inh 2 – second check of whether TRPC6 modulators also affect mouse TRPC4 | shares compounds with TRPC6 inhibitor | HEK293 TRPC4/mu-opioid, membrane potential dye fluorescence; stimulated with maximal-effect DAMGO | inhibition, % at 10 µM | 2,400 tested, 55% active | AID 488928;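 active = drop in membrane potential signal beyond 5 SD of the control wells in both duplicate plates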;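 note: TRPC4 counter screen for TRPC6 hits run under conditions tuned for TRPC6 not TRPC4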
TRPC6 inh conf – mouse TRPC6 channel inhibitors, confirmation, HEK293 cells, membrane potential dye, duplicate | shares compounds with TRPC6 inhibitor | ACh-evoked depolarization | inhibition, % at 10 µM | 3,300 tested, 43% active | AID 488960, 2010;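 active = fluorescence ratio falls more than 5 SD below the full-stimulation control mean, in both duplicate runs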;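 note: integrated fluorescence ratio of peak minus minimum over baseline after agonist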
TRPC6 act conf – mouse TRPC6 channel activators, confirmation, HEK293 cells, membrane potential dye, duplicate; 2,800 tested, 11% active; shares compounds with TRPC6 inhibitor; activation, % at 10 µM; AID 488961, 2010; HEK293-TRPC6 membrane potential dye fluorescence, FDSS;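 active = ratio signal rise beyond 5 SD above unstimulated control wells' mean, seen in both duplicate runs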
Hits are given with their value; . = inactive; / = no result shown; + = active, no number.

SMILES	TRPC4 inh	TRPC6 act	TRPC4 potent	TRPC4 agonist	TRPC6 inhibitor	HEK293 MPD ctr-2	HEK293 MPD ctr 2-2	TRPC4 ctr mod	TRPC4 ctr inh 2	TRPC6 inh conf	TRPC6 act conf	others
NC(=O)CC(NC(=O)Cc1ccc(Cl)cc1)c1ccc(N2CCC(Cc3ccccc3)CC2)c([N+](=O)[O-])c1 (stereo unspecified)	.	.	.	.	.	/	/	/	/	/	/
Fc1ccc(CNC2CCN(Cc3ccccc3)CC2)cc1	.	.	.	.	.	/	/	/	/	/	/
CCOC(=O)c1[nH]n(-c2ccc(Cl)cc2)c(=O)c1C	.	.	.	.	-7.8	/	/	/	/	.	.	TRPC4 sel inh 2=.;TRPC4 spec=.;HEK293 MPD ctr 2-1=.;HEK293 MPD ctr-1=.
N#Cc1c(Cl)nsc1NC(=O)c1ccccc1	.	.	.	.	-5.3	256%	.	101%	80%	71%	/
Cn1c2c(c(=O)n(C)c1=O)C(C(F)(F)F)(C(F)(F)F)N=C(c1ccc(Cl)cc1)N2	.	.	.	.	-7.92	/	/	/	/	101.5%	.	TRPC4 sel inh 2=75.5%;TRPC4 spec=20.1%;HEK293 MPD ctr 2-1=.;HEK293 MPD ctr-1=10.6%
C[C@]1(CO)CCC[C@@]2(C)C1CC[C@@H](CO)[C@@H]2CCc1ccoc1 (stereo partly specified)	.	.	.	.	.	/	/	/	/	/	/
CCOC(=O)c1c(N)n(C2CC(C)(C)NC(C)(C)C2)c2nc3ccccc3nc12	.	.	.	.	-5.4	-294%	.	-55%	43%	.	.
COc1ccc2c(c1)c(C(=O)CN1CCc3ccccc3C1)c(C)n2C	.	.	.	.	-6.5	-88%	.	-16%	59%	44%	.
COCCCn1c(SCC(=O)c2ccccc2)nc2ccccc2c1=O	.	.	.	.	.	/	/	/	/	/	/
COc1cc(CN2CCN(C(=O)c3cccc4ccccc34)CC2)cc(OC)c1OC	.	.	.	.	.	/	/	/	/	/	/
O=C(Nc1ccc(C(=O)N2CCN(c3ccccc3)CC2)cc1)C1=CSCCO1	.	.	.	.	.	/	/	/	/	/	/
COc1cc(NC(=O)c2cc([N+](=O)[O-])ccc2NC(=O)CN2CCN(c3ccccn3)CC2)cc(OC)c1	.	.	10	.	-5.9	.	.	.	40%	.	.
CCOc1ccc(NC(=O)c2cc(S(=O)(=O)N3CCOCC3)cn2C)cc1	.	.	.	.	.	/	/	/	/	/	/
O=C1NC(=Nc2ccccc2Cl)S/C1=C\c1cc([N+](=O)[O-])ccc1O	.	34	.	82	.	+	.	380%	65%	.	658%
N=c1c(C(=O)NCC2CCCO2)cc2c(=O)n3ccccc3nc2n1Cc1cccnc1 (stereo unspecified)	.	.	.	.	-7.5	.	84%	-100%	33%	50%	.
CN(C)S(=O)(=O)c1cccc(C(=O)NCC(=O)NC2CCN(Cc3ccccc3)CC2)c1	.	.	.	.	.	/	/	/	/	/	/
CCOc1c(Br)cc(C(=O)N2CCCN(C)CC2)cc1OC	.	.	.	.	.	/	/	/	/	/	/
Cc1sc2cc(-c3cccc([N+](=O)[O-])c3)c(-c3cccc([N+](=O)[O-])c3)c[n+]2c1C	.	.	.	.	-6.7	-332%	96%	-54%	66%	74%	.
Cc1nc2ncnn2c(N2CCN(c3cccc(C(F)(F)F)c3)CC2)c1C	.	13	.	.	.	338%	.	65%	.	.	130%
Cc1ccccc1C(=O)N(CC(=O)Nc1sc(C)c(C)c1C(N)=O)C1CCCC1	.	.	.	.	.	/	/	/	/	/	/
CN1CCN(c2ccccc2NC(=O)COc2ccc(Br)cc2)CC1	.	.	.	.	-5.1	.	.	18%	.	.	.
Cc1ccc(N(CCC#N)C(=O)COC(=O)C2CCN(c3ccc(C(F)(F)F)cn3)CC2)cc1	.	.	.	.	.	/	/	/	/	/	/
Cc1cccc(C(=O)Nc2nnc(Cc3ccccc3)s2)c1	.	.	.	.	.	/	/	/	/	/	/
CCc1noc(C)c1C(=O)Nc1ccc(-c2nnc3n2CCCCC3)cc1	.	.	.	.	-4.98	.	.	.	.	.	.
COc1ccc2c(C)c(CC(=O)N3CCN(C(=O)C4COc5ccccc5O4)CC3)c(=O)oc2c1 (stereo unspecified)	.	.	.	.	-5.3	238%	.	44%	.	.	/
O=c1c2ccccc2[nH]c(=S)n1CCCN1CCC(Cc2ccccc2)CC1	.	.	.	.	-5.9	.	.	-10%	80%	56%	.
Cc1cc(NCCN(C)C)n2nc(-c3cccs3)cc2n1	.	.	.	.	-6.8	-272%	.	-52%	48%	.	.

Source: PubChem BioAssay (Johns Hopkins Ion Channel Center)
